ChEMBL document CHEMBL3044819, “Structure-activity relationship in the interaction of substituted perinaphthenones with Mycosphaerella fijiensis” (J Agric Food Chem, 2009)
Active and inactive are the calls of the source. The rule behind the calls is not given here.

The compounds below were run on Pseudocercospora fijiensis (assay: Antifungal activity against Pseudocercospora fijiensis assessed as inhibition of mycelial growth under 12 hr photoperiod measured after 8 days).
Type: functional, organism-based
Method in brief: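 Microtiter well assay; inoculum adjusted to 2 × 10⁵ mycelial fragments/mL. Plates kept in an incubation chamber 1 m from white fluorescent tubes on a 12 h photoperiod. Mycelial growth was measured after 8 days, which is the logarithmic growth phase. IC₅₀ values were calculated from growth inhibition, with statistical analysis per Lazzaro et al. Benomyl and propiconazole were tested as reference fungicides.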
In the case of `O=C1C=Cc2c(O)ccc3cccc1c23`, the “growth inhibition (GI)” value is reported as “inactive”. In the case of `COC1=Cc2cccc3cccc(c23)C1=O`, the “growth inhibition (GI)” value is reported as “inactive”. In the case of `COc1ccc2cccc3c2c1C=CC3=O`, the “growth inhibition (GI)” value is reported as “inactive”. With `O=C1C(Cl)=Cc2cccc3cccc1c23` the “growth inhibition (GI)” value was “Active”. In the case of `COC1=CC(=O)c2cccc3cccc1c23`, the “growth inhibition (GI)” value is reported as “inactive”. In the case of `O=C1C(Br)=Cc2cccc3cccc1c23`, the “growth inhibition (GI)” value is reported as “Active”. In the case of `O=C1C=Cc2ccc(O)c3cccc1c23`, the “growth inhibition (GI)” value is reported as “inactive”. In the case of `COc1ccc2c3c(cccc13)C(=O)C=C2`, the “growth inhibition (GI)” value is reported as “inactive”. In the case of `O=C1C=Cc2cccc3cccc1c23`, the “growth inhibition (GI)” value is reported as “Active”. `O=C1C([N+](=O)[O-])=Cc2cccc3cccc1c23` was tested, and the “growth inhibition (GI)” value was “Active”. `COc1ccc2cccc3c2c1C=C([N+](=O)[O-])C3=O` was tested, and the “growth inhibition (GI)” value was “Active”. For `O=C1C(O)=Cc2cccc3cccc1c23`, the “growth inhibition (GI)” value was “inactive”. For `O=C1C=C(O)c2cccc3cccc1c23`, the “growth inhibition (GI)” value was “inactive”.
